# Data from ChEMBL document CHEMBL1139005, “Branched diacylglycerol-lactones as potent protein kinase C ligands and alpha-secretase activators” (J Med Chem, 2006).
# pKi: −log10 of the molar value.
# Legend:
# W4 (Rattus norvegicus) = test: Activation of alpha secretase assessed by sAPPalpha secretion in W4 cells relative to control; design: concentration or dose not given beside the values
# [1] = biological target: Protein kinase C alpha type (Homo sapiens, UniProt P17252); test: Displacement of [20-3H]PDBu from recombinant PKC alpha in presence of phosphatidylserine
# Method in brief: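 Competition for bound [20-3H]phorbol 12,13-dibutyrate on recombinant PKC-α with phosphatidylserine present; IC50 obtained by fitting points to the theoretical competition curve, then converted to Ki.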
Compound,Activity (W4 (Rattus norvegicus)) [%],pKi [1]
CC(C)CC(C/C=C1/CC(CO)(COC(=O)C(C)(C)C)OC1=O)CC(C)C (configuration not stated),177,
CC(C)CC(C/C=C1\CC(CO)(COC(=O)CC(C(C)C)C(C)C)OC1=O)CC(C)C (configuration not stated),225,
CCCCCCCC(=O)OCC1(CO)C/C(=C\CC(CC(C)C)CC(C)C)C(=O)O1 (configuration not stated),141,8.22
CCCCCCCC(=O)OCC1(CO)CC/C(=C\CC(CC(C)C)CC(C)C)C(=O)O1 (configuration not stated),,6.89
CCCCCC(=O)OCC1(CO)CC/C(=C\CC(CC(C)C)CC(C)C)C(=O)O1 (configuration not stated),,6.83
CC(C)CC(C/C=C1/CC(CO)(COC(=O)CC(CC(C)C)CC(C)C)OC1=O)CC(C)C (configuration not stated),,8.16
CC(C)CC(C/C=C1/CC(CO)(COC(=O)c2ccccc2)OC1=O)CC(C)C (configuration not stated),157,8.18
CC(C)CC(C/C=C1/CCC(CO)(COC(=O)C(C)(C)C)OC1=O)CC(C)C (configuration not stated),,7.55
CCCC(=O)O[C@@H]1[C@@H](C)[C@@]2(O)[C@@H](C=C(CO)C[C@]3(O)C(=O)C(C)=C[C@@H]23)[C@@H]2C(C)(C)[C@]12OC(=O)CCC,185,
CC(C)CC(C/C=C1\CC(CO)(COC(=O)c2ccccc2)OC1=O)CC(C)C (configuration not stated),131,7.79
CCCCCC(=O)OCC1(CO)C/C(=C/CC(CC(C)C)CC(C)C)C(=O)O1 (configuration not stated),,8.42
CC(C)CC(C/C=C1\CC(/C=C/C(=O)OC(C)(C)C)(CO)OC1=O)CC(C)C (configuration not stated),,6.76
CC(C)CC(C/C=C1\CC(/C=C\C(=O)OC(C)(C)C)(CO)OC1=O)CC(C)C (configuration not stated),,4.66
CC(C)CCC1(CCC(C)C)CC(CO)(COC(=O)C(C)(C)C)OC1=O (configuration not stated),,4.74
CCCCCC(=O)OCC1(CO)C/C(=C\CC(CC(C)C)CC(C)C)C(=O)O1 (configuration not stated),,8.21
CC(C)CC(C/C=C1/CC(/C=C/C(=O)OC(C)(C)C)(CO)OC1=O)CC(C)C (configuration not stated),200,7.74
CC(C)CC(C/C=C1\CC(CO)(COC(=O)C(C)(C)C)OC1=O)CC(C)C (configuration not stated),133,
CC(C)CC(C/C=C1/C[C@@](CO)(COC(=O)C(C)(C)C)OC1=O)CC(C)C,209,8.84
CCCCCCCC(=O)OCC1(CO)C/C(=C/CC(CC(C)C)CC(C)C)C(=O)O1 (configuration not stated),158,8.30
CC(C)=CCC1(CC=C(C)C)CC(CO)(COC(=O)C(C)(C)C)OC1=O (configuration not stated),,5.68
CC(C)CC(C/C=C1\CCC(CO)(COC(=O)C(C)(C)C)OC1=O)CC(C)C (configuration not stated),,7.32
